In general, IC50 refers to the concentration that inhibits the measured activity by half. Lower therefore signals greater potency in that assay. Broadly, the Cmax is the highest concentration seen after dosing.

T1 sequence (Q05941 whole entry): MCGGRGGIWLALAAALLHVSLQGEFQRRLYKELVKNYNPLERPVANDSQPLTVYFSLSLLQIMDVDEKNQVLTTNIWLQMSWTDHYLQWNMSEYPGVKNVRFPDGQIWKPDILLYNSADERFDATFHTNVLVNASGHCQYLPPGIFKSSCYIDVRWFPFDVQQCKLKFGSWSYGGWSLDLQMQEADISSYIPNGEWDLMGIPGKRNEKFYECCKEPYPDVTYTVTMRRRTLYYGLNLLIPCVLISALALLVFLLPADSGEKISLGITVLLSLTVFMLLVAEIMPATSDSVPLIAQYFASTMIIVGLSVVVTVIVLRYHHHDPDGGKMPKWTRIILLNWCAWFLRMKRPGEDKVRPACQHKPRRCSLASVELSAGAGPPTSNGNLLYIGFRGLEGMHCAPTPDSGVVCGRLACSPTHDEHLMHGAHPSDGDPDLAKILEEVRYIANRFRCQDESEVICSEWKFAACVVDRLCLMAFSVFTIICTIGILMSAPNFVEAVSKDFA

One series addresses T1, Neuronal acetylcholine receptor subunit alpha-7 (Rattus norvegicus, UniProt Q05941). As to the kind of experiment: Binding affinities for the alpha 7 nicotinic acetylcholine receptor was determined in PC12 cells. The series is classed as cell-based, PC-12.
Consider `c1ccc2cc(COC3CN4CCC3CC4)ccc2c1` (configuration not stated), for which the IC50 was 0.15 µM.

In the case of `c1ccc2c(COC3CN4CCC3CC4)cccc2c1` (configuration not stated), the IC50 was found to be 0.73 µM.

System in the next series: not listed separately
Nature of the series: Cmax wa determined in rat plasma at 30 mg/kg after po administration. Type of series: ADME, organism-based. Set-up: dose 30 mg/kg, route oral. In a few lines: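 Rats were dosed orally at 30 mg/kg. The read-out was the peak plasma concentration (Cmax), reported in ng/mL.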
`O=C(CC1CN2CCC1CC2)c1cc2ccccc2s1` (stereo in doubt; 15b) gave a Cmax of 270 ng/mL.

Molecule `c1ccc2sc(CCC3CN4CCC3CC4)cc2c1` (stereo in doubt; 16b) displayed a Cmax of 450 ng/mL.

The target in another series is T1, Neuronal acetylcholine receptor subunit alpha-7. Nature of the series: Alpha 7 nicotinic acetylcholine receptor binding activity in PC12 cells. The series is classed as cell-based, PC-12.
For `c1ccc2sc(CO[C@H]3CN4CCC3CC4)cc2c1`, the IC50 amounted to 0.515 µM.

For the molecule `c1ccc2sc(CC3CN4CCC3CC4)cc2c1` (configuration not stated), the IC50 came to 0.11 µM.

`O=C(c1cc2ccccc2s1)C1CN2CCC1CC2` (configuration not stated) showed an IC50 of 0.95 µM.

With `c1ccc2sc(CCCC3CN4CCC3CC4)cc2c1` (configuration not stated), the IC50 came to 0.37 µM.

As to `c1ccc2sc(CO[C@@H]3CN4CCC3CC4)cc2c1`, the IC50 came out at 0.026 µM.

The molecule `COc1ccc(Cc2cccnc2-c2cccnc2)c(OC)c1` showed an IC50 of 0.76 µM.

Take `c1ccc2sc(COC3CN4CCC3CC4)cc2c1` (configuration not stated): the IC50 was 0.059 µM.

In turn, `c1ccc2sc(CCC3CN4CCC3CC4)cc2c1` (single isomer, unassigned; (+)) registered an IC50 of 0.065 µM.

Consider `O=C(CC1CN2CCC1CC2)c1cc2ccccc2s1` (single isomer, unassigned; (+)), for which the IC50 was 0.13 µM.

Consider `O=C(CC1CN2CCC1CC2)c1cc2ccccc2s1` (single isomer, unassigned; (-)), for which the IC50 stood at 0.17 µM.

Consider `O=C(CC1CN2CCC1CC2)c1cc2ccccc2s1` (stereo in doubt; 15b), for which the IC50 turned out to be 0.15 µM.

Consider `c1ccc2sc(CCC3CN4CCC3CC4)cc2c1` (stereo in doubt; 16b), for which the 50% inhibitory concentration (IC50) was 0.023 µM.

`c1ccc2sc(CCC3CN4CCC3CC4)cc2c1` (stereo in doubt; (-)-16b): the IC50 was 0.22 µM.

The values are drawn from ChEMBL document CHEMBL1146809, “(+)-3-[2-(Benzo[b]thiophen-2-yl)-2-oxoethyl]-1-azabicyclo[2.2.2]octane as potent agonists for the alpha7 nicotinic acetylcholine receptor” (Bioorg Med Chem Lett, 2004).
